Sampled rows, rich in hits. Any-hit rate of the full collection: about 2.4%.
TPT1 inh = C. albicans TPT1 enzyme inhibition | recombinant caTPT1, FP RNA substrate dephosphorylation | inhibition, % at 5 µM | 300,000 tested, 0.81% active;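 active means inhibition above the mean of all tested compounds plus 3 SD, set per screening campaign, cut at about 24% in these data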;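 further: plate controls were DMSO alone for no effect and ferristatin control at 100 nM for full effect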
Rin1-Abl PPI inh = human Rin1-Abl interaction inhibition | P00519+Q13671 | TR-FRET Rin1/Abl binding, biochemical | inhibition, % at 7.35 µM | 360,000 tested, 0.4% active | AID 588664; in the data active means inhibition above about 5%, passing the limit was not always enough
Neddylation inh = inhibitors of human cullin neddylation. P61081+Q13564. TR-FRET cullin neddylation, biochemical. inhibition, % at 25 µM. 360,000 tested, 0.58% active. AID 651699; in the data active means inhibition above about 36%
Target sequence (P61081 whole entry, looked up): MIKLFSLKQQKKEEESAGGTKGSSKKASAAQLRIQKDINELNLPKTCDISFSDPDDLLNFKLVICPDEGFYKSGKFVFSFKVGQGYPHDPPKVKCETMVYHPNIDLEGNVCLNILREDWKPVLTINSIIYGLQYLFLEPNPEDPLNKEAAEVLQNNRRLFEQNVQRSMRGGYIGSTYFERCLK
Target sequence (Q13564 whole entry, looked up): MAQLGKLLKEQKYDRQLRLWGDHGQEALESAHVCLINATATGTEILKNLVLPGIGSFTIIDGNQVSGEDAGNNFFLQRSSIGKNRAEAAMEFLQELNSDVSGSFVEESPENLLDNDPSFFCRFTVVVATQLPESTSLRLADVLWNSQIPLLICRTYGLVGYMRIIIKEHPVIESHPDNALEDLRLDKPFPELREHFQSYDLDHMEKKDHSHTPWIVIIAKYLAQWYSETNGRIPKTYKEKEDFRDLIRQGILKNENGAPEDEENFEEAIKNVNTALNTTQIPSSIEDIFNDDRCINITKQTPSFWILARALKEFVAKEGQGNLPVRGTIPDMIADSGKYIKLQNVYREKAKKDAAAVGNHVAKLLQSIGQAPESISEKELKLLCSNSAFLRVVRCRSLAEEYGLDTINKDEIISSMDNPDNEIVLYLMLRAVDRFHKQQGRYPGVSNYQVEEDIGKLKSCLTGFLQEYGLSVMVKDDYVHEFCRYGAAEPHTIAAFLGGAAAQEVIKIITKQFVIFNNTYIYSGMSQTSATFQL
CSN deneddyl inh = blocks human CSN-mediated cullin deneddylation | AID 651999 | Purified CSN, SCF-Nedd8-OG deneddylation, fluorescence polarization | inhibition, % at 12.5 µM | Q92905 | 360,000 tested, 0.38% active;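 active means pattern-corrected inhibition above about 35%, with an unprinted fluorescence ratio check between 0.5 and 1.5, limit read from the data, passing the limit was not always enough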;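 further: 0% = enzyme with substrate and 100% = substrate without enzyme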
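Material: purified human Csn5 enzyme expressed in HEK293T cells / Medium: Tris buffer pH 7.5, NaCl, DTT, Tween-20, trehalose, ovalbumin / Compound dosing: 12.5 µM single point / Schedule: 90 min incubation of compound, enzyme and substrate at room temperature / Signal: fluorescence polarization of the substrate / Control set: no-enzyme wells high, enzyme-with-substrate wells low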
HNF4A DNA FP = change in binding of human HNF4 alpha to DNA. P41235. HNF4a-FITC DNA binding, fluorescence polarization, 1 h. activity change, % at 10 µM. 360,000 tested, 0.3% active. AID 1224865; in the data active means activity change above about 30%, passing the limit was not always enough
Rpn11 inh = inhibitors of human proteasome Rpn11. O00487. human 26S proteasome, Ub4-pepOG fluorescence polarization; 20S core pre-blocked with epoxomicin. inhibition, % at 20 µM. 360,000 tested, 0.59% active;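 active means inhibition at 20 µM, scaled to each plate's controls, above about 33%, limit read from the data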
caTPT1 confirm = confirmation of Candida albicans TPT1 inhibitors. 2,400 tested, 74% active. inhibition, % at 5 µM. shares compounds with TPT1 inh. recombinant caTPT1, fluorescence polarization, RNase T1 coupled. AID 2149;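 active means inhibition above the primary screen limit, the mean inhibition of all tested compounds plus 3 SD, cut at about 25% in these data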
RNase T1 inh = counter-screen for TPT1 inhibitors: inhibitors of Aspergillus oryzae RNase T1 | RNase T1 cleavage, fluorescence polarization, 1536-well | 2,400 tested, 83% active | AID 2153 | shares compounds with TPT1 inh | inhibition, % at 5 µM;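 active means inhibition above the solvent-only control well mean plus 3 SD, limit set per screening run, cut at about 23% in these data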;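 further: plate controls were DMSO wells with enzyme for no effect and wells without RNase T1 for full effect; inhibitors block cleavage so intact labeled substrate keeps polarization high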
Active calls of the source: *.

Results for CC(=O)c1c(C)n(-c2ccccc2)c2ccc(OCC(N)=O)cc12 ?
TPT1 inh: 5.1; Rin1-Abl PPI inh: 1.6; Neddylation inh: 6.4; CSN deneddyl inh: -5.8; HNF4A DNA FP: -4.2; Rpn11 inh: 3.2

What do the screens show for `O=C(Nc1nc2c(s1)CN(Cc1ccccc1)CC2)c1cccc(S(=O)(=O)N2CCc3ccccc32)c1`?
TPT1 inh: 125.2*; Rin1-Abl PPI inh: -6.6; Neddylation inh: 17.5; CSN deneddyl inh: 29.9; HNF4A DNA FP: 46.6; Rpn11 inh: 2.0; caTPT1 confirm: 93.7*; RNase T1 inh: 93.6*

How did O=C(NCC(=O)N1CCN(Cc2c(F)cccc2Cl)CC1)c1cccs1 do in these assays?
Rin1-Abl PPI inh: -2.1; Neddylation inh: -3.9; CSN deneddyl inh: -4.2; HNF4A DNA FP: 2.2; Rpn11 inh: -2.3

Results for COc1cc(/C=C2\CCC/C(=C\c3ccc(O)c(OC)c3)C2=O)ccc1O ?
TPT1 inh: 10.7; Rin1-Abl PPI inh: 2.4; Neddylation inh: 3.0; CSN deneddyl inh: 5.4; HNF4A DNA FP: -3.0; Rpn11 inh: 22.8

Results for COc1ccc(CNC(=O)CN(c2cccc(OC)c2)S(C)(=O)=O)cc1 ?
TPT1 inh: 75.8*; Rin1-Abl PPI inh: 3.1; Neddylation inh: -7.7; CSN deneddyl inh: 0.3; HNF4A DNA FP: -0.3; Rpn11 inh: -2.3; caTPT1 confirm: 1.7; RNase T1 inh: 5.7

Results for CCOC(=O)Cc1cc(=O)n(-c2nc3ccccc3s2)[nH]1 ?
TPT1 inh: 27.7*; Rin1-Abl PPI inh: 1.6; Neddylation inh: -3.8; CSN deneddyl inh: 12.7; HNF4A DNA FP: 9.0; Rpn11 inh: 24.5; caTPT1 confirm: 13.9; RNase T1 inh: 24.4*

What do the screens show for `N#CC1=C(N)Oc2cc(O)c(Cl)cc2C1c1ccccc1F` (configuration not stated)?
TPT1 inh: 71.9*; Rin1-Abl PPI inh: 1.9; CSN deneddyl inh: 12.2; HNF4A DNA FP: -4.0; Rpn11 inh: 23.8; caTPT1 confirm: 15.4; RNase T1 inh: 25.7*

Results for Nc1c(C(=O)Nc2ccc(Br)cc2)sc2nc(-c3ccco3)ccc12 ?
TPT1 inh: 24.5*; Rin1-Abl PPI inh: 0.5; CSN deneddyl inh: 34.4; HNF4A DNA FP: 9.4; Rpn11 inh: 33.4; caTPT1 confirm: 35.3*; RNase T1 inh: 44.3*

What do the screens show for `CCN(CC)c1ccc(/C=C/C(=O)C2C(=O)C=C(C)OC2=O)cc1` (configuration not stated)?
TPT1 inh: 48.0*; Rin1-Abl PPI inh: 0.9; Neddylation inh: -4.0; CSN deneddyl inh: -93.2; HNF4A DNA FP: 76.5; caTPT1 confirm: 33.0*; RNase T1 inh: 40.3*

Results for O=C(OCC(O)C1OC(c2ccccc2)OC(COC(=O)c2ccccc2)C1O)c1ccccc1 (configuration not stated) ?
Rin1-Abl PPI inh: 2.4; Neddylation inh: -10.1; CSN deneddyl inh: 6.2; HNF4A DNA FP: 1.2; Rpn11 inh: 3.5

Results for COc1cc(/C=N/NC(=O)c2sc(N)c(C#N)c2C)ccc1O ?
TPT1 inh: 54.2*; Rin1-Abl PPI inh: -4.6; Neddylation inh: 9.5; CSN deneddyl inh: -8.2; HNF4A DNA FP: 2.1; Rpn11 inh: -0.3; caTPT1 confirm: 2.3; RNase T1 inh: 9.7

Results for Cc1cc(=O)[nH]c(SCC(=O)c2ccccc2)c1C#N ?
TPT1 inh: 51.1*; Rin1-Abl PPI inh: 0.9; Neddylation inh: -12.3; CSN deneddyl inh: 4.2; HNF4A DNA FP: 6.2; Rpn11 inh: 21.0; caTPT1 confirm: 31.1*; RNase T1 inh: 45.4*

Results for N#Cc1c(N)n(-c2cccc(C(=O)O)c2)c2nc3ccccc3nc12 ?
TPT1 inh: 35.9*; Rin1-Abl PPI inh: -0.4; CSN deneddyl inh: 32.6; HNF4A DNA FP: 21.0; caTPT1 confirm: 39.6*; RNase T1 inh: 49.4*

What do the screens show for `Cc1cccc(CCNC(=O)C2CCC(=O)N(Cc3ccccc3F)C2)n1` (configuration not stated)?
TPT1 inh: -1.9; Rin1-Abl PPI inh: 1.7; Neddylation inh: -5.2; CSN deneddyl inh: -3.0; HNF4A DNA FP: 4.5; Rpn11 inh: -4.6
